Source: ChEMBL document CHEMBL1129737, “Mechanism of selective incorporation of the melanoma seeker 2-thiouracil into growing melanin” (1996)

How the values were obtained:
Mus musculus [1] = assay: Specific Incorporation (cpm/mg of melanin) of melanin after isolation from tumor after ip injection at 30 min of assay; type: functional
Summary of the method: (§1)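 Mice (female C57Bl/6, s.c. B16 melanoma, two weeks) received 10 μCi [2-14C]TU and were euthanized at the noted times. Tumours were weighed, frozen, homogenized in 1% acetic acid–ethanol (30:70) and centrifuged. Melanosomal melanin was purified on a sucrose density gradient, dried to constant weight, and radioactivity was expressed as cpm/mg melanin.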

Mus musculus [2] = species on record: Mus musculus; assay: HPCL quantitation of resulting degradation product, pyrrole-2,3,5-tricarboxylic acid (PTCA) content after tumor isolation at 180 min of assay; type: functional, organism-based
Summary of the method: (§2)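 B16 tumours were grown s.c. in female C57Bl/6 mice, which were given 10 μCi [2-14C]TU two weeks later. At each time point, melanosomes were isolated by sucrose density gradient ultracentrifugation. 4 mg was oxidized with alkaline H2O2 (1 M NaOH, 30% H2O2) for 3 h at 25 °C. PTCA was quantified by HPLC with 280 nm detection and expressed per mg.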

Mus musculus [3] = assay: Absorbance at 350 nM of a solution of melanosomes […] from tumor after ip injection at 30 min of assay as a measure of pigment content of tissue; type: functional
Mus musculus [4] = assay: Absorbance at 350 nM of a solution of melanosomes obtained by treatment in hot alkali from tumor after ip injection at 90 min of assay as a measure of pigment content of tissue; type: functional
Mus musculus [5] = assay: Specific Incorporation (cpm/mg of melanin) of melanin after isolation from tumor after ip injection at 180 min of assay; type: functional; summary of the method: as §1
Mus musculus [6] = assay: Absorbance at 350 nM of a solution of melanosomes obtained by treatment in hot alkali from tumor after ip injection at 180 min of assay as a measure of pigment content of tissue; type: functional
Mus musculus [7] = species on record: Mus musculus; assay: HPCL quantitation of resulting degradation product, pyrrole-2,3,5-tricarboxylic acid (PTCA) content after tumor isolation at 0 min of assay; type: functional, organism-based; summary of the method: as §2
Mus musculus [8] = assay: Absorbance at 350 nM of a solution of melanosomes obtained by treatment in hot alkali from tumor after ip injection at 0 min of assay as a measure of pigment content of tissue; type: functional
Mus musculus [9] = species on record: Mus musculus; assay: HPCL quantitation of resulting degradation product, pyrrole-2,3,5-tricarboxylic acid (PTCA) content after tumor isolation at 90 min of assay; type: functional, organism-based; summary of the method: as §2
Mus musculus [10] = assay: Specific Incorporation (cpm/mg of melanin) of melanin after isolation from tumor after ip injection at 90 min of assay; type: functional; summary of the method: as §1
Mus musculus [11] = species on record: Mus musculus; assay: HPCL quantitation of resulting degradation product, pyrrole-2,3,5-tricarboxylic acid (PTCA) content after tumor isolation at 30 min of assay; type: functional, organism-based; summary of the method: as §2

Question: O=c1cc[nH]c(=S)[nH]1 [THIOURACIL] was tested. Which Specific incorporation (Mus musculus [1]) did it give?
Answer: 2500 c.p.m. (mg of melanin)-1

Question: And the Concentration (Mus musculus [2])?
Answer: 589 ng/mg

Question: What about the Activity (Mus musculus [3]) of the same molecule?
Answer: 0.032

Question: What about the Activity (Mus musculus [4]) of the same molecule?
Answer: 0.036

Question: What about the Specific incorporation (Mus musculus [5]) of the same molecule?
Answer: 2300 c.p.m. (mg of melanin)-1

Question: And the Activity (Mus musculus [6])?
Answer: 0.043

Question: What about the Concentration (Mus musculus [7]) of the same molecule?
Answer: 1120 ng/mg

Question: And the Activity (Mus musculus [8])?
Answer: 0.071

Question: What about the Concentration (Mus musculus [9]) of the same molecule?
Answer: 560 ng/mg

Question: What about the Specific incorporation (Mus musculus [10]) of the same molecule?
Answer: 2600 c.p.m. (mg of melanin)-1

Question: What about the Concentration (Mus musculus [11]) of the same molecule?
Answer: 493 ng/mg
